# Activity calls are given as the source filed them. The calls are words filed in the database; no cut-off is given here.
# Assays:
# Substance-P receptor = Substance-P receptor (Homo sapiens, UniProt P25103); assay: Displacement of [3H]SP from human NK1 receptor transfected in CHO cells by liquid scintillation counting method; format: cell-based
# Outline: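 hNK1 receptor expressed in CHO cells, measured as [3H]SP displacement. Values are means of 3–4 experiments.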
# Mu-type opioid receptor [1] = target: Mu-type opioid receptor (Cavia porcellus, UniProt P97266); assay: Agonist activity at mu opioid receptor in guinea pig ileum assessed as inhibition of electrically-stimulated muscle contraction; format: tissue-based
# Sequence of Mu-type opioid receptor (Cavia porcellus, UniProt P97266) (P97266 whole entry): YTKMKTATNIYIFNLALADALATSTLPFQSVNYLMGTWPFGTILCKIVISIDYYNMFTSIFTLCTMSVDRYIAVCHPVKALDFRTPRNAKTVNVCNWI
# Outline: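 Guinea pig ileum preparation used as the MOR-representative functional assay. Values are means of 3–4 experiments.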
# [2] = target: Delta-type opioid receptor (Mus musculus, UniProt P32300); assay: Agonist activity at delta opioid receptor in mouse vas deferens assessed as inhibition of electrically-stimulated muscle contraction; format: tissue-based
# Sequence of Delta-type opioid receptor (Mus musculus, UniProt P32300) (P32300 whole entry): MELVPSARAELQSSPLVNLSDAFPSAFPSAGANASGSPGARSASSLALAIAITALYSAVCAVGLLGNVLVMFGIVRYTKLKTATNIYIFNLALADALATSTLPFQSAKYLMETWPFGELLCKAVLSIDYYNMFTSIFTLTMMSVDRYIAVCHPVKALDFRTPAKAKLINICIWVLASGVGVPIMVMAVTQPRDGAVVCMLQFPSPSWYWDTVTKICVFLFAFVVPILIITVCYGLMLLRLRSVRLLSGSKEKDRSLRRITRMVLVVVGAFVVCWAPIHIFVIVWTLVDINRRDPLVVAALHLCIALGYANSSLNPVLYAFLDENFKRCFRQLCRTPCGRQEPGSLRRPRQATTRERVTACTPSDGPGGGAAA
# Outline: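 Electrically stimulated mouse vas deferens, a DOR-representative tissue assay. Means of 3–4 experiments.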
# Mu-type opioid receptor [3] = target: Mu-type opioid receptor (Rattus norvegicus, UniProt P33535); assay: Displacement of [3H]DAMGO from mu opioid receptor in rat brain membrane after 2 hrs; format: cell membranes
# Sequence of Mu-type opioid receptor (Rattus norvegicus, UniProt P33535) (P33535 whole entry): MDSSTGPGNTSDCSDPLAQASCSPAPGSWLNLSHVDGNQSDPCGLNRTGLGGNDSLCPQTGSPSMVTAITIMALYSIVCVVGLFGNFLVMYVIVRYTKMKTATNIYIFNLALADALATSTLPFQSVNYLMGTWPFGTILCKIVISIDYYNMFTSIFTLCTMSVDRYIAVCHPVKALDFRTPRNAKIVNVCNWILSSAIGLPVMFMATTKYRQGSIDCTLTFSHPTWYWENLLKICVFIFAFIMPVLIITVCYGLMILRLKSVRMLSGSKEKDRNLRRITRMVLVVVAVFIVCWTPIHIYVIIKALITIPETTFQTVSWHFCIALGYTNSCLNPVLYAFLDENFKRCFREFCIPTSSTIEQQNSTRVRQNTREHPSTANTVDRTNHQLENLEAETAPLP
# Outline: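 Rat brain membranes, with [3H]DAMGO as the MOR radioligand, measured as displacement binding. Values are means of 3–4 experiments.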
# [4] = target: Delta-type opioid receptor (Rattus norvegicus, UniProt P33533); assay: Displacement of [3H]DSLET from delta opioid receptor in rat brain membrane after 2 hrs; format: cell membranes
# Sequence of Delta-type opioid receptor (Rattus norvegicus, UniProt P33533) (P33533 whole entry): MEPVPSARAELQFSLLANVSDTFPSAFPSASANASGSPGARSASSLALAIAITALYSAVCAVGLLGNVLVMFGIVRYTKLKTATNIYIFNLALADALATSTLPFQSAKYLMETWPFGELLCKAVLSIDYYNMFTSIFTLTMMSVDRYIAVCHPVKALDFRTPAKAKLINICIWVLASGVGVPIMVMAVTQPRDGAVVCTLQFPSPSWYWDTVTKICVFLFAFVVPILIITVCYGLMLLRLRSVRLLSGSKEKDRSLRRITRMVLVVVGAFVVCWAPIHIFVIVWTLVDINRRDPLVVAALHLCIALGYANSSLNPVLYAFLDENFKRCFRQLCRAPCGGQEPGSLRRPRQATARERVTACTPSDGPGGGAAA
# Outline: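 Rat brain membranes, with [3H]DSLET as the DOR radioligand, measured as displacement binding. Values are means of 3–4 experiments.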
# Rattus norvegicus [5] = assay: Antinociceptive activity in it dosed naive Wistar rat after 30 mins by tail flick test analysis; format: functional, organism-based
# Outline: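 Naïve rats were dosed intrathecally at several doses. Tail-flick latency was read 30 min after dosing and compared with vehicle-treated naïve rats.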
# Rattus norvegicus [6] = species: Rattus norvegicus; assay: Antinociceptive activity in Wistar rat model of chronic constriction injury-induced neuropathic pain assessed as reduction in hyperalgesia at 0.8 to 3.5 nmol after 30 mins by cold plate test; format: functional, organism-based
# Outline: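 Rats underwent chronic constriction injury of the sciatic nerve. Seven days later, drug was given intrathecally as single injections at increasing doses. Hyperalgesia was read by cold plate test 30 min after dosing and compared with vehicle-treated CCI rats.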
# Rattus norvegicus [7] = species: Rattus norvegicus; assay: Antinociceptive activity in Wistar rat model of chronic constriction injury-induced neuropathic pain assessed as reduction in allodynia at 0.8 to 3.5 nmol after 30 mins by von Frey test; format: functional, organism-based
# Outline: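 Rats underwent chronic constriction injury of the sciatic nerve. Seven days later, drug was given intrathecally as single injections at increasing doses. Allodynia was read by von Frey test 30 min after dosing and compared with vehicle-treated CCI rats.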
# Rattus norvegicus [8] = species: Rattus norvegicus; assay: Antinociceptive activity in Wistar rat model of chronic constriction injury-induced neuropathic pain assessed as reduction in allodynia at 3.5 nmol, it QD for 6 consecutive days by von Frey test; format: functional, organism-based
# Outline: (§1)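 Rats with chronic constriction injury of the sciatic nerve, dosed intrathecally once daily for 6 consecutive days starting day 7 post-CCI. Allodynia measured by von Frey, hyperalgesia by cold plate. Doses: morphine 3.5 nmol, hybrids 0.8 or 1 nmol. Compared with vehicle-treated CCI rats and with morphine-treated CCI rats.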
# Rattus norvegicus [9] = assay: Antinociceptive activity in Wistar rat model of chronic constriction injury-induced neuropathic pain assessed as reduction in hyperalgesia at 3.5 nmol dosed on day7 after tolerance development with compound12 dosed at 0.8 nmol, it QD for 6 days by cold plate test; format: functional, organism-based
# Outline: (§2)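 Cross-tolerance design in CCI rats: intrathecal dosing once daily for 6 days from day 7 post-CCI (morphine 3.5 nmol, hybrids 0.8 or 1 nmol). On day 7 of dosing (day 14 post-CCI), morphine-tolerant rats received a single hybrid dose and hybrid-tolerant rats received morphine 3.5 nmol. Read by von Frey or cold plate and compared with pretest, day 1 and day 6.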
# Rattus norvegicus [10] = species: Rattus norvegicus; assay: Antinociceptive activity in naive Wistar rat at 35 nmol, it after 2 hrs by tail flick test analysis; format: functional, organism-based
# Rattus norvegicus [11] = species: Rattus norvegicus; assay: Potency index, ratio of antinociceptive activity of compound at 8 to 10 nmol, it to antinociceptive activity of morphine at 35 nmol, it in naive Wistar rat after 30 mins; format: functional
# Rattus norvegicus [12] = species: Rattus norvegicus; assay: Antinociceptive activity in Wistar rat model of chronic constriction injury-induced neuropathic pain assessed as reduction in hyperalgesia at 3.5 nmol, it QD for 6 consecutive days by cols plate test; format: functional, organism-based; outline: as §1
# Rattus norvegicus [13] = species: Rattus norvegicus; assay: Antinociceptive activity in Wistar rat model of chronic constriction injury-induced neuropathic pain assessed as reduction in allodynia at 1 nmol, it QD for 6 consecutive days by von Frey test; format: functional, organism-based; outline: as §1
# Rattus norvegicus [14] = species: Rattus norvegicus; assay: Antinociceptive activity in Wistar rat model of chronic constriction injury-induced neuropathic pain assessed as reduction in hyperalgesia at 1 nmol, it QD for 6 consecutive days by cols plate test; format: functional, organism-based; outline: as §1
# Rattus norvegicus [15] = species: Rattus norvegicus; assay: Antinociceptive activity in Wistar rat model of chronic constriction injury-induced neuropathic pain assessed as reduction in hyperalgesia at 1 nmol, it QD for 6 consecutive days measured on day-4 and day-5 by cold plate test relative to morphine; format: functional, organism-based; outline: as §1
# Rattus norvegicus [16] = assay: Antinociceptive activity in Wistar rat model of chronic constriction injury-induced neuropathic pain assessed as reduction in hyperalgesia at 3.5 nmol dosed on day7 after tolerance development with compound13 dosed at 1 nmol, it QD for 6 days by cold plate test; format: functional, organism-based; outline: as §2
# Rattus norvegicus [17] = assay: Antinociceptive activity in Wistar rat model of chronic constriction injury-induced neuropathic pain assessed as reduction in hyperalgesia at 1 nmol dosed on day7 after tolerance development with morphine dosed at 3.5 nmol, it QD for 6 days by cold plate test; format: functional, organism-based; outline: as §2
# Rattus norvegicus [18] = assay: Antinociceptive activity in Wistar rat model of chronic constriction injury-induced neuropathic pain assessed as reduction in allodynia at 1 nmol dosed on day7 after tolerance development with morphine dosed at 3.5 nmol, it QD for 6 days by von Frey test; format: functional, organism-based; outline: as §2
# Rattus norvegicus [19] = species: Rattus norvegicus; assay: Antinociceptive activity in naive Wistar rat at 10 nmol, it after 30 mins by tail flick test analysis; format: functional, organism-based
# Outline: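 Naïve rats dosed intrathecally, compared with vehicle-treated naïve rats. Tail-flick latency read 30 min after administration.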
# Rattus norvegicus [20] = assay: Potency index, ratio of antiallodynic effect of compound to antiallodynic effect of morphine in it dosed naive Wistar rat at 0.8 to 3.5 nmol after 30 mins by cold plate test; format: functional
# Rattus norvegicus [21] = species: Rattus norvegicus; assay: Antinociceptive activity in Wistar rat model of chronic constriction injury-induced neuropathic pain assessed as reduction in hyperalgesia at 0.8 nmol, it QD for 6 consecutive days by cols plate test; format: functional, organism-based
# Outline: (§3)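 Starting day 7 after sciatic nerve CCI, rats got 0.8 nmol i.t. once daily for 6 consecutive days. Allodynia was read by von Frey and hyperalgesia by cold plate. Comparisons were against vehicle-treated CCI rats and against rats given morphine 3.5 nmol i.t. on the same schedule.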
# Rattus norvegicus [22] = species: Rattus norvegicus; assay: Antinociceptive activity in Wistar rat model of chronic constriction injury-induced neuropathic pain assessed as reduction in hyperalgesia at 0.8 nmol, it QD for 6 consecutive days measured on day-4 and day-5 by cold plate test relative to morphine; format: functional, organism-based; outline: as §3
# Rattus norvegicus [23] = assay: Antinociceptive activity in Wistar rat model of chronic constriction injury-induced neuropathic pain assessed as reduction in hyperalgesia at 0.8 nmol dosed on day7 after tolerance development with morphine dosed at 3.5 nmol, it QD for 6 days by cold plate test; format: functional, organism-based
# Outline: (§4)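 Rats with sciatic nerve CCI got morphine 3.5 nmol i.t. once daily for 6 days, starting day 7 after CCI. On day 7 of repeated dosing (day 14 after CCI) they received a single i.t. dose of 0.8 nmol. Allodynia was read by von Frey and hyperalgesia by cold plate. Each was compared with pretest, with day 6 and with day 1 of dosing.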
# Rattus norvegicus [24] = assay: Antinociceptive activity in Wistar rat model of chronic constriction injury-induced neuropathic pain assessed as reduction in allodynia at 0.8 nmol dosed on day7 after tolerance development with morphine dosed at 3.5 nmol, it QD for 6 days by von Frey test; format: functional, organism-based; outline: as §4
# Rattus norvegicus [25] = species: Rattus norvegicus; assay: Antinociceptive activity in naive Wistar rat at 8 nmol, it after 2 hrs by tail flick test analysis; format: functional, organism-based
# Outline: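 Naïve rats got an intrathecal dose. The tail-flick response was followed over time up to 2 h after dosing.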
# Rattus norvegicus [26] = species: Rattus norvegicus; assay: Antinociceptive activity in Wistar rat model of chronic constriction injury-induced neuropathic pain assessed as reduction in allodynia at 0.8 nmol, it QD for 6 consecutive days by von Frey test; format: functional, organism-based; outline: as §3
# Sequence of Substance-P receptor (P25103 whole entry): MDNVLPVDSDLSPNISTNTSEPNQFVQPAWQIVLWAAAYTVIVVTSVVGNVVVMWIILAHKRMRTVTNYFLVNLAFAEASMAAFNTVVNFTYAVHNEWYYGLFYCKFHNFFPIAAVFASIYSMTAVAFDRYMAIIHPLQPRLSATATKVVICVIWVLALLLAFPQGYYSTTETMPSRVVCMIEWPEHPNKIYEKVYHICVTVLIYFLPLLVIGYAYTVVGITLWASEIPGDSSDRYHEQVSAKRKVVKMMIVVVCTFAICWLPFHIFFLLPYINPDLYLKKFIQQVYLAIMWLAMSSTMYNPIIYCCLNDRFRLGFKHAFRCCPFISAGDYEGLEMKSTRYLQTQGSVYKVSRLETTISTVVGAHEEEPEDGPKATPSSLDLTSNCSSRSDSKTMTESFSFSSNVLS
SMILES,Ki (Substance-P receptor),IC50 (Mu-type opioid receptor [1]),IC50 [2],Ki (Mu-type opioid receptor [3]),Ki [4],Activity (Rattus norvegicus [6]),Activity (Rattus norvegicus [7]),Activity (Rattus norvegicus [8]),Ratio (Rattus norvegicus [11]),other results
Cc1cc(O)cc(C)c1C[C@H](N)C(=O)N[C@H](CCCNC(=N)N)C(=O)N[C@H]1Cc2ccccc2CN(CCC(=O)N2CC[C@@H](C(=O)N(C)Cc3cc(C(F)(F)F)cc(C(F)(F)F)c3)[C@H](c3ccccc3)C2)C1=O,1.9 nM,30.1 nM,10.3 nM,3.07 nM,7.07 nM,–,–,–,–,–
Cc1cc(O)cc(C)c1C[C@H](N)C(=O)N[C@H](CCCNC(=N)N)C(=O)N[C@@H](Cc1ccccc1)C(=O)N[C@@H](CCCCN)C(=O)N1CCN([C@@H]2CCN(C(=O)c3cc(C(F)(F)F)cc(C(F)(F)F)c3)C[C@@H]2c2ccccc2)CC1,0.99 nM,137 nM,384 nM,9.91 nM,533 nM,–,–,–,–,–
Cc1cc(O)cc(C)c1C[C@H](N)C(=O)N[C@H](CCCNC(=N)N)C(=O)N[C@@H](Cc1ccccc1)C(=O)N[C@@H](CCCCN)CC(N)=O,–,5.9 nM,7.7 nM,0.187 nM,290 nM,–,–,–,–,–
CN[C@@H]1CCN(C(=O)c2cc(C(F)(F)F)cc(C(F)(F)F)c2)C[C@@H]1c1ccccc1,–,–,–,–,–,Active,Active,inactive,–,Activity (Rattus norvegicus [5]): inactive
Cc1cc(O)cc(C)c1C[C@H](N)C(=O)N[C@H](CCCNC(=N)N)C(=O)N[C@@H](Cc1ccccc1)C(=O)N[C@@H](CCCCN)C(=O)N1CC[C@@H](C(=O)N(C)Cc2cc(C(F)(F)F)cc(C(F)(F)F)c2)[C@H](c2ccccc2)C1,1.2 nM,658 nM,349 nM,39.8 nM,339 nM,–,–,–,–,–
Cc1cc(O)cc(C)c1C[C@H](N)C(=O)N[C@H](CCCNC(=N)N)C(=O)N[C@@H](Cc1ccccc1)C(=O)N[C@@H](CCCCN)C(=O)N(C)[C@@H]1CCN(C(=O)c2cc(C(F)(F)F)cc(C(F)(F)F)c2)C[C@@H]1c1ccccc1,1.1 nM,70.2 nM,814 nM,54 nM,> 1000 nM,–,–,–,–,–
CN1CC[C@]23c4c5ccc(O)c4O[C@H]2[C@@H](O)C=C[C@H]3[C@H]1C5 [MORPHINE],–,–,–,–,–,Active,Active,inactive,3.5,Activity (Rattus norvegicus [9]): Active; Activity (Rattus norvegicus [10]): Active; Activity (Rattus norvegicus [12]): Active
Cc1cc(O)cc(C)c1C[C@H](N)C(=O)N[C@H](CCCNC(=N)N)C(=O)N[C@H]1Cc2ccccc2CN(CCC(=O)N(C)[C@@H]2CCN(C(=O)c3cc(C(F)(F)F)cc(C(F)(F)F)c3)C[C@@H]2c2ccccc2)C1=O,1.4 nM,13 nM,12.6 nM,1.82 nM,11.2 nM,Active,Active,inactive,3.5,Activity (Rattus norvegicus [13]): inactive; Activity (Rattus norvegicus [14]): inactive; Activity (Rattus norvegicus [15]): Active; Activity (Rattus norvegicus [16]): Active; Activity (Rattus norvegicus [17]): Active; Activity (Rattus norvegicus [18]): Active; Activity (Rattus norvegicus [19]): Active; Ratio (Rattus norvegicus [20]): 3.5
Cc1cc(O)cc(C)c1C[C@H](N)C(=O)N[C@H](CCCNC(=N)N)C(=O)N[C@H]1Cc2ccccc2CN(CCC(=O)N2CCN([C@@H]3CCN(C(=O)c4cc(C(F)(F)F)cc(C(F)(F)F)c4)C[C@@H]3c3ccccc3)CC2)C1=O,1.4 nM,20.3 nM,14.1 nM,1.18 nM,10.6 nM,Active,Active,inactive,3.5,Activity (Rattus norvegicus [21]): Active; Activity (Rattus norvegicus [22]): Active; Activity (Rattus norvegicus [16]): Active; Activity (Rattus norvegicus [23]): Active; Activity (Rattus norvegicus [24]): Active; Activity (Rattus norvegicus [25]): Active; Ratio (Rattus norvegicus [20]): 3.5; Activity (Rattus norvegicus [26]): inactive
Cc1cc(O)cc(C)c1C[C@H](N)C(=O)N[C@H](CCCNC(=N)N)C(=O)N[C@@H](Cc1ccccc1)C(=O)N[C@@H](CCCCN)CC(=O)N1CC[C@@H](C(=O)N(C)Cc2cc(C(F)(F)F)cc(C(F)(F)F)c2)[C@H](c2ccccc2)C1,2.2 nM,538 nM,1660 nM,20.2 nM,> 1000 nM,–,–,–,–,–
